Experimental data pooled from the literature.
Protocols differ between the studies behind these lines.
Target: Homeodomain-interacting protein kinase 2 (HIPK2, Homo sapiens, UniProt Q9H2X6)

SMILES | test | conditions | quantity | value
Cn1cncc1[C@@](O)(COc1ccc(C#N)cc1-c1ccc(OC(F)(F)F)cc1)c1ccc(C#N)cc1 | cell-free assay, competition with immobilised ligand | 1 µM | remaining binding | 100%
O=c1[nH]c2ccccc2n1C1CCN(Cc2ccc(-c3[nH]c4cc5ncnc5cc4nc3-c3ccccc3)cc2)CC1 | cell-free assay | 0.5 µM | remaining signal | 110%
Cc1nn(C)cc1-c1nc2c(N3CCN(Cc4ccc(Cl)cc4)CC3)c(Cl)cnc2[nH]1 | binding, competition with immobilised ligand | 1 µM | remaining binding | 70%
Cn1cc(-c2cc(F)cc(N3CCn4c(cc5c4CCCC5)C3=O)c2CO)cc(Nc2ccc(N3CCN(C4COC4)CC3)cn2)c1=O | enzyme activity, inhibitor | 0.1 µM | inhibition | 9%
COc1ncccc1-c1cnn2ccc(N3CCN(C(=O)OC(C)C)CC3)nc12 | binding, competition with immobilised ligand | 1 µM | remaining binding | 88%
Nc1ncc(-c2nc(N3CCOCC3)nc(N3CCOCC3)n2)c(C(F)F)n1 | binding, competition with immobilised ligand | 10 µM | remaining binding | 59%
CC(C)(C)c1cc(C=C(C#N)C#N)cc(Br)c1O | enzyme activity, inhibitor | 0.5 µM | remaining activity | 110%
N#CC1(c2ccccn2)CCN(Cc2cc(C(=O)O)c(=O)n3ccccc23)CC1 | cell-free assay, competition with immobilised ligand | 1 µM | remaining binding | 66%
Cn1cc(-c2cccc(N3CCc4c(sc5c4CC(C)(C)C5)C3=O)c2CO)cc(Nc2ccncn2)c1=O | enzyme activity, inhibitor | 1 µM | inhibition | -4%
